The values that follow come from ChEMBL document CHEMBL2202977, “Optimization and structure-activity relationships of a series of potent inhibitors of methicillin-resistant Staphylococcus aureus (MRSA) pyruvate kinase as novel antimicrobial agents” (Bioorg Med Chem, 2012).

Converted amounts (≈) assume the structure as drawn.

One assay addresses T1, Pyruvate kinase (Staphylococcus aureus (strain MRSA252), UniProt Q6GG09).
T1 sequence (Q6GG09 whole entry): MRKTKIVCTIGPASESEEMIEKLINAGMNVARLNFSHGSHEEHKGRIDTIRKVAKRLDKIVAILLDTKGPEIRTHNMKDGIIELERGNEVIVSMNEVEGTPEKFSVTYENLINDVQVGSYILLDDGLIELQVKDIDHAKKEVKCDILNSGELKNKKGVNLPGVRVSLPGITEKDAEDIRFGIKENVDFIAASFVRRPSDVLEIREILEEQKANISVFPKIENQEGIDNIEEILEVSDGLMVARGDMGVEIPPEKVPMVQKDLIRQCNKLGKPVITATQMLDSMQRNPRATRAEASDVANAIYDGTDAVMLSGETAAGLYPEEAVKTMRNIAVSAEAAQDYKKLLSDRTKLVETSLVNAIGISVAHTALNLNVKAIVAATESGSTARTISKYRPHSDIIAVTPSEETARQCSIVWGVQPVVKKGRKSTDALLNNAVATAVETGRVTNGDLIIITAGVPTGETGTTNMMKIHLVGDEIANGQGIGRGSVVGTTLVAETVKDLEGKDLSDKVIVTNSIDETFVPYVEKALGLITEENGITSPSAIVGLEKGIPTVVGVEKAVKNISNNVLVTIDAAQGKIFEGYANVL
Put plainly: Inhibition of methicillin-resistant Staphylococcus aureus 252 pyruvate kinase by LDH assay. Further details: species or system Staphylococcus aureus subsp. aureus MRSA252. The method, boiled down: (§1)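 MRSA pyruvate kinase activity was measured by a previously described procedure. IC50 was calculated from triplicate 15-point titrations, or averaged over n such determinations. Where no IC50 was obtained, the value is % inhibition at the highest concentration tested.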

Assay [1] concerns the target T2, Pyruvate kinase (Staphylococcus aureus (strain MRSA252)) (UniProt Q6GG09).
T2 sequence (whole entry): T1 sequence (Q6GG09 whole entry)
The experiment in a line: Inhibition of methicillin-resistant Staphylococcus aureus 252 pyruvate kinase at 10 uM by LDH assay. The note with it: Staphylococcus aureus subsp. aureus MRSA252. The method, boiled down: as §1

A further assay concerns Staphylococcus aureus. Put plainly: Antimicrobial activity against Staphylococcus aureus RN4220 after 24 hrs broth microdilution method. The format is functional. The method, boiled down: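 MIC taken as the minimum concentration giving >98% growth inhibition of the named S. aureus strain (RN4220, ATCC 25923 or ATCC 29213). Values are single determinations or averages of n determinations. Vancomycin was run as control.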
On the technique in general: Broth dilution looks for growth in wells or tubes with falling amounts of substance.

The target of assay [2] is Pyruvate kinase PKLR (Homo sapiens) (UniProt P30613). Put plainly: Inhibition of human pyruvate kinase L at 10 uM by LDH assay. The procedure, abridged: (§2)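 Selected compounds were tested against mammalian PK isoforms M1, M2, R and L at the highest concentration, 10 µM. Results are given as percent inhibition.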
Assay [3] addresses Pyruvate kinase PKM (Homo sapiens) (UniProt P14618). Put plainly: Inhibition of human pyruvate kinase M1 at 10 uM by LDH assay. The procedure, abridged: as §2
Assay [4] addresses Pyruvate kinase PKLR (Homo sapiens) (UniProt P30613). Put plainly: Inhibition of human pyruvate kinase R at 10 uM by LDH assay. The method, boiled down:
as §2

Chain of Pyruvate kinase PKLR (Homo sapiens) (P30613 whole entry, looked up, canonical isoform): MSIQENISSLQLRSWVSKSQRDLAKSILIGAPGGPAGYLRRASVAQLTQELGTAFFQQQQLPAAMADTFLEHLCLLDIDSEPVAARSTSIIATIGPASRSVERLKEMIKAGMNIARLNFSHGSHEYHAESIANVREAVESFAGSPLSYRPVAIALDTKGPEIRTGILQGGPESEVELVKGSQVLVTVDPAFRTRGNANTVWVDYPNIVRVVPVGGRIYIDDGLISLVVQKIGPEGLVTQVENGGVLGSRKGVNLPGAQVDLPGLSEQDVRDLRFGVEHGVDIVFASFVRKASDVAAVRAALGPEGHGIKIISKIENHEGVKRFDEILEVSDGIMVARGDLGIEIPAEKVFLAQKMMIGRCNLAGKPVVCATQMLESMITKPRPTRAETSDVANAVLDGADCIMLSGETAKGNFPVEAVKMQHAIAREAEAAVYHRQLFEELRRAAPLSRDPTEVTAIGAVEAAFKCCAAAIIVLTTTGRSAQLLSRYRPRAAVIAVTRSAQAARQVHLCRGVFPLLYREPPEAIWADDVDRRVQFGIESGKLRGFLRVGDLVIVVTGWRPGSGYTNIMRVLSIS
Chain of Pyruvate kinase PKM (Homo sapiens) (P14618 2-531 limits assumed): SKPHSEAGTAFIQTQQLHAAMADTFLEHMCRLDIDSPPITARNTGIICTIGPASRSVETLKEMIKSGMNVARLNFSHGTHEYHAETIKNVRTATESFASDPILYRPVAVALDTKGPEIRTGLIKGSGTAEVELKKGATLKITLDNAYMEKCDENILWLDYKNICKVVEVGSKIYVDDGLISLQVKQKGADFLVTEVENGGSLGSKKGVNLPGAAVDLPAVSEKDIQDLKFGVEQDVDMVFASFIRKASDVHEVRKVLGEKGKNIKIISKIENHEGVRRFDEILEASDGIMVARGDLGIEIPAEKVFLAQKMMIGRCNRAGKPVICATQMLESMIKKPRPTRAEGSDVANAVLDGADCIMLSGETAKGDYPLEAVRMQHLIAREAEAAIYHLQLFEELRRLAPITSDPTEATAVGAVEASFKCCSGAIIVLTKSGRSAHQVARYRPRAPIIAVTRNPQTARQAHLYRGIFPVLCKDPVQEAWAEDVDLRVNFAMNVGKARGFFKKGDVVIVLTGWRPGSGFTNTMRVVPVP

The IC50 is the concentration that gives 50% inhibition. Read a low IC50 as greater potency in that assay. As a reminder, the inhibition is the relative decrease from the control value, in per cent. For the compound `COc1ccc2c(c1)cc(C(C)=NNC(=O)c1cc(Br)ccc1O)n2C` (mixture of isomers), the IC50 against Pyruvate kinase was determined as 794 nM. Further, the inhibition was 71.3% in assay [1], 2.8% in assay [2], -2.8% in assay [3] and 5.5% in assay [4]. Besides, in the assay on Staphylococcus aureus, the “MIC>98” value amounted to 10.4 µg/mL.

Regarding `C/C(=N\NC(=O)c1cc(Br)ccc1O)c1cc2cc(C(F)(F)F)ccc2[nH]1`, in assay [1], the inhibition came to 46%.

Compound `CC(=NNC(=O)c1cc(Br)ccc1O)c1cc2cc(F)ccc2n1C` (mixture of isomers) displayed an IC50 against Pyruvate kinase of 165 nM. The inhibition is 96.1% in assay [1], -2.3% in assay [2], -4.5% in assay [3] and -2.9% in assay [4]. Moreover, in the assay on Staphylococcus aureus, the “MIC>98” value amounted to 3.3 µg/mL.

Turning to `Cn1c(C=NNC(=O)c2cc(Br)ccc2O)cc2ccccc21` (mixture of isomers), at Pyruvate kinase, the half-inhibitory concentration (IC50) amounted to 3090 nM. The “MIC>98” value in the assay on Staphylococcus aureus was greater than 186 µg/mL.

In the case of `COc1ccc(Br)cc1C(=O)O/N=C(\C)c1cc2ccccc2n1C`, the inhibition in assay [1] was found to be 33%. The “MIC>98” value with Staphylococcus aureus is greater than 161 µg/mL.

Compound `C/C(=N\NC(=O)c1cc(Br)cc(Br)c1O)c1cc2ccccc2[nH]1` came in with an IC50 on Pyruvate kinase of 74 nM. The MIC>98 with Staphylococcus aureus stood at 64 µg/mL (≈ 142 µM).

On Pyruvate kinase, `C/C(=N\NC(=O)c1cc(Br)ccc1O)c1cc2c(F)c(F)ccc2[nH]1` gave an IC50 of 24 nM. Also, the “MIC>98” value with Staphylococcus aureus was 41 µg/mL (≈ 100 µM).

Turning to `C/C(=N\NC(=O)c1ccccn1)c1cc2ccccc2[nH]1`, the inhibition in assay [1] was determined as 15%. Moreover, the “MIC>98” value in the assay on Staphylococcus aureus was greater than 139 µg/mL.

Take `C/C(=N\NC(=O)c1ccc(Br)cc1O)c1cc2ccccc2[nH]1`: inhibition at Pyruvate kinase was half-maximal at 1310 nM (IC50). This counts as single-digit micromolar.

Regarding `C/C(=N\OC(=O)c1cc(Br)ccc1O)c1cc2ccccc2n1C`, in assay [1], the inhibition stood at 34%. Also, the “MIC>98” value with Staphylococcus aureus is greater than 155 µg/mL.

On Pyruvate kinase, `COc1cc(O)c(C(=O)N/N=C(\C)c2cc3ccccc3[nH]2)cc1Br` yielded an IC50 of 324 nM. In addition, the “MIC>98” value against Staphylococcus aureus was greater than 161 µg/mL.

As to `C/C(=N\NC(=O)c1cc(Br)ccc1O)c1cc2cc(I)ccc2[nH]1`, it took 43 nM to reach half-maximal inhibition against Pyruvate kinase (IC50). Moreover, the “MIC>98” value against Staphylococcus aureus was greater than 64 µg/mL.

In the case of `C/C(=N\NC(=O)c1cccc(Br)c1)c1cc2ccccc2[nH]1`, the IC50 against Pyruvate kinase came out at 8150 nM. Moreover, the “MIC>98” value against Staphylococcus aureus is greater than 178 µg/mL.

On to `CC(=NNC(=O)c1cc(Br)ccc1O)c1cc2c(F)c(F)ccc2n1C` (mixture of isomers), for which half-maximal inhibition at Pyruvate kinase (IC50) required 145 nM. Also, in the assay with Staphylococcus aureus, the “MIC>98” value came out at 2 µg/mL.

Compound `CC(=NNC(=O)c1cc(Br)ccc1O)c1nc2ccccc2s1` had an IC50 against Pyruvate kinase of 224 nM. The “MIC>98” value in the assay with Staphylococcus aureus was greater than 78 µg/mL.

In the case of `C/C(=N\NC(=O)c1ccccc1)c1cc2ccccc2[nH]1`, the inhibition in assay [1] was determined as 28%. For the same compound, in the assay with Staphylococcus aureus, the “MIC>98” value is greater than 139 µg/mL.

In the case of `C/C(=N\NC(=O)c1cc(Br)ccc1O)c1cc2cc(F)c(F)cc2[nH]1`, the IC50 at Pyruvate kinase was determined as 20 nM. Besides, the “MIC>98” value with Staphylococcus aureus was greater than 82 µg/mL.

Consider `C/C(=N\NC(=O)c1cc(C(C)C)cc(C(C)C)c1O)c1cc2ccccc2[nH]1`, for which the inhibition in assay [1] came to 40%.

`COc1ccc(Br)cc1S(=O)(=O)N/N=C(\C)c1cc2ccccc2[nH]1`: the inhibition in assay [1] amounted to 12%.

For `C/C(=N\NC(=O)c1cc(-c2ccccc2)ccc1O)c1cc2ccccc2[nH]1`, the inhibition in assay [1] amounted to 20%.

Consider `C/C(=N\NC(=O)c1ccccc1O)c1cc2ccccc2[nH]1`, for which, at Pyruvate kinase, the midpoint of inhibition, the IC50, lay at 8620 nM. Further, the “MIC>98” value against Staphylococcus aureus worked out at 59 µg/mL (≈ 201 µM).

Turning to `COc1ccc(Br)cc1S(=O)(=O)N/N=C(\C)c1cc2c(F)c(F)ccc2[nH]1`, in assay [1], the inhibition is 11%.

Compound `CC(=NNC(=O)c1cc(Br)ccc1O)c1cc2ccc(Br)cc2n1C` (mixture of isomers) registered an IC50 at Pyruvate kinase of 17 nM. Besides, the “MIC>98” value with Staphylococcus aureus was 1 µg/mL.

`COc1cc(O)c(C(=O)NN=C(C)c2cc3ccccc3n2C)cc1Br` (mixture of isomers): on Pyruvate kinase, the 50% inhibitory concentration (IC50) came out at 841 nM. Besides, in the assay with Staphylococcus aureus, the “MIC>98” value is greater than 167 µg/mL.
